Test results as given in paper PMC2664388 (Pharmaceutical research, 2008).
Like-named read-outs stand apart in the source and are kept apart here. Blank lines part the entries; values can stand above or below the compound they belong to.

Experiments:
[1] = Trans-epithelial electrical resistance; assay type: in vitro ADME, New Zealand albino rabbits; settings: transport buffers with or without 5% HP-β-CD, 3h
[2] = Permeation across sclera/choroid/RPE, Valia-Chein side-bi-side cells; settings: for Permeability across sclera/choroid/RPE: 150μM in DPBS with 5% HP-β-CD, 37°C
[3] = Corneal permeation, side-bi-side diffusion apparatus; assay type: in vitro ADME, New Zealand albino rabbits; settings: for Transcorneal permeability: 150μM in DPBS with 5% HP-β-CD, 34°C
[4] = Aqueous solubility, shake flask method; assay type: physicochemical; settings: 25°C, 24h
[5] = sonicated 15min, equilibration 4 days; ref 29 Tommasini et al.; cited from earlier work
[6] = oral administration, cumulative urinary recovery; ref 14 Ameer et al.; cited from earlier work
[7] = sonicated 15min, equilibration 4 days; ref 29 Tommasini et al.; cited from earlier work; remark: listed apart in the source
[8] = pH solution stability in buffers; assay type: physicochemical
Outline: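 Test compound (25 μL of a 1 mg/mL stock) was added to 5 mL of USP buffer pre-equilibrated at 25 or 40°C. Content was measured by RP-HPLC on a C18 column with UV at 284 nm. The mobile phase was 20 mM KH2PO4 (pH 2.5) and acetonitrile at 75:25, run at 1 mL/min.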

[9] = Stability in ocular tissue homogenates; assay type: in vitro ADME, New Zealand albino rabbits; settings: 37°C, after 15h, 1mg/mL protein
[10] = Phase solubility with HP-β-CD; assay type: physicochemical
[11] = Transscleral permeation, Valia-Chein side-bi-side cells; assay type: in vitro ADME, New Zealand albino rabbits; settings: 150μM in DPBS with 5% HP-β-CD, 37°C
[12] = ref 21 Serra et al., cited from earlier work

TEER of corneas [1]: 5±0.3 KΩcm^2
SMILES: CC(O)COC[C@H]1O[C@@H]2O[C@H]3[C@H](O)[C@@H](O)[C@@H](O[C@H]4[C@H](O)[C@@H](O)[C@@H](O[C@H]5[C@H](O)[C@@H](O)[C@@H](O[C@H]6[C@H](O)[C@@H](O)[C@@H](O[C@H]7[C@H](O)[C@@H](O)[C@@H](O[C@H]8[C@H](O)[C@@H](O)[C@@H](O[C@H]1[C@H](O)[C@H]2O)O[C@@H]8COCC(C)O)O[C@@H]7COCC(C)O)O[C@@H]6COCC(C)O)O[C@@H]5COCC(C)O)O[C@@H]4COCC(C)O)O[C@@H]3COCC(C)O (stereo partly drawn) [HP-β-CD, 2-hydroxypropyl-beta-cyclodextrin]

SMILES: OCC(O)C(O)C(O)C(O)[14CH2]O (stereo not drawn) [[^14C]mannitol]
Mean percent cumulative amount transported per hour across the sclera/choroid/RPE ([2]; 0.5 μCi/mL): 0.1±0.04 percent per hour
Mean percent cumulative amount transported per hour across the cornea ([3]; 0.5 μCi/mL, 3h experiment): 1±0.15 percent per hour

SMILES: COc1ccc([C@@H]2CC(=O)c3c(O)cc(O[C@@H]4O[C@H](CO[C@@H]5O[C@@H](C)[C@H](O)[C@@H](O)[C@H]5O)[C@@H](O)[C@H](O)[C@H]4O)cc3O2)cc1O [hesperidin, hesperetin 7-rutinoside]
Saturation Solubility ([4]; Water (0% HP-β-CD)): 4.95 ± 0.99 µg/mL
Saturation Solubility ([4]; pH 1.21, 200 mM buffer): 4.15 ± 0.34 µg/mL
Saturation Solubility ([4]; pH 3.11, 200 mM buffer): 8.44 ± 0.47 µg/mL
Saturation Solubility ([4]; pH 5.12, 200 mM buffer): 5.96 ± 1.92 µg/mL
Saturation Solubility ([4]; pH 7.48, 200 mM buffer): 5.26 ± 0.31 µg/mL
Saturation Solubility ([4]; pH 9.11, 200 mM buffer): 8.93 ± 0.73 µg/mL
Binding constant with HP-β-CD [5]: 60 M⁻¹
Permeability across sclera/choroid/RPE ([2]; RPE to sclera (R-S) direction): 1.52±0.78×10^−6 cm/s
Permeability across sclera/choroid/RPE ([2]; sclera to RPE (S-R) direction): 0.82±0.69×10^−6 cm/s
Bioavailability [6]: < 25%
Intrinsic solubility [7]: 36 µM
Stability in aqueous solutions (decrease in hesperidin content) ([8]; pH 1.2, 3, 5, 7.4, 25 and 40°C, upto 2 months): did not demonstrate any decrease
Degradation rate constant ([8]; pH 9, 25°C): 0.03 day⁻¹
Half-life ([8]; pH 9, 25°C): 23 days
Degradation rate constant ([8]; pH 9, 40°C): 0.15 day⁻¹
Half-life ([8]; pH 9, 40°C): 4.5 days
Hesperetin generation, or decrease in hesperidin concentrations, in the homogenates [9]: not observed
Fold Increase in solubility ([10]; 1 %w/v HP-β-CD): 9
Hesperidin Solubility ([10]; 1 %w/v HP-β-CD in water, 25°C, 24h): 42.97 ± 4.28 µg/mL
Fold Increase in solubility ([10]; 2.5 %w/v HP-β-CD): 18
Hesperidin Solubility ([10]; 2.5 %w/v HP-β-CD in water, 25°C, 24h): 83.34 ± 6.34 µg/mL
Fold Increase in solubility ([10]; 5 %w/v HP-β-CD): 37
Hesperidin Solubility ([10]; 5 %w/v HP-β-CD in water, 25°C, 24h): 169.90 ± 25.36 µg/mL
Fold Increase in solubility ([10]; 7.5 %w/v HP-β-CD): 48
Hesperidin Solubility ([10]; 7.5 %w/v HP-β-CD in water, 25°C, 24h): 219.03 ± 15.62 µg/mL
Fold Increase in solubility ([10]; 10 %w/v HP-β-CD): 55
Hesperidin Solubility ([10]; 10 %w/v HP-β-CD in water, 25°C, 24h): 252.77 ± 8.81 µg/mL
Fold Increase in solubility ([10]; 15 %w/v HP-β-CD): 76
Hesperidin Solubility ([10]; 15 %w/v HP-β-CD in water, 25°C, 24h): 348.55 ± 5.28 µg/mL
Hesperidin Solubility ([10]; 20 %w/v HP-β-CD in water, 25°C, 24h): 431.97 ± 0.43 µg/mL
Binding constant (K) with HP-β-CD, 1:1 complex ([10]; from phase solubility plot, 25°C, 24h): 625 ± 78 M⁻¹
Permeability across sclera alone [11]: 10.2±2.1×10^−6 cm/s
Transcorneal permeability ([3]; apical to basolateral (A-B)): 1.11±0.86×10^−6 cm/s
Transcorneal permeability ([3]; basolateral to apical (B-A)): 1.16±0.05×10^−6 cm/s
pKa ([12]; all of the alcoholic hydroxyl groups): greater than 11.5
pKa ([12]; two phenolic hydroxyl groups): 10±0.2
